Measured values from BindingDB's records for doi:10.1016/j.bmc.2012.11.002 (China Pharmaceutical University, 2012).

Biological target: Tissue factor (Homo sapiens, UniProt P13726)
Assay: Inhibition of tissue factor procoagulant activity in LPS-stimulated human THP1 cells preincubated for 1 hr before LPS addition measured after 5 hrs
Outline: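 THP-1 cells grown in RPMI-1640 with 10% heat-inactivated FCS, 37 °C, 5% CO2. Cells at 1 × 10⁶/mL pretreated 1 h with compound or 0.1% DMSO vehicle, then given 500 ng/mL LPS for 5 h. Cells were pelleted, resuspended, frozen/thawed three times, and the lysate incubated with prothrombin complex plus CaCl₂ (pH 7.3) 15 min at 37 °C. Factor Xa chromogenic substrate (0.5 mM) with EDTA was added and A405 read.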

Tissue factor, sequence (P13726 whole entry): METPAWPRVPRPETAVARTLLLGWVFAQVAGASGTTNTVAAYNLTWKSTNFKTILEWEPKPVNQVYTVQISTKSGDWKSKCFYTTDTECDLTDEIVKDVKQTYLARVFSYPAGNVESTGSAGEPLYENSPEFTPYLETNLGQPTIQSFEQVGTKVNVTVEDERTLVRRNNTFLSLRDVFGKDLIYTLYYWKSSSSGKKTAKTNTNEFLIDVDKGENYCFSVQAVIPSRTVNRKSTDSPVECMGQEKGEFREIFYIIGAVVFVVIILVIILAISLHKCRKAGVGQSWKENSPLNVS

Row | SMILES | IC50 [nM]
1 | COc1cc2c(cc1OC)[C@H]1Cc3ccc(OC)c(O[C@@H]4O[C@H](CO)[C@@H](O)[C@H](O)[C@H]4O)c3CN1CC2 | 13
2 | COc1cc2c(cc1OC)[C@@H]1Cc3ccc(OC)c(O[C@@H]4O[C@H](CO)[C@@H](O)[C@H](O)[C@H]4O)c3CN1CC2 | 17
3 | COc1ccc2c(c1O[C@@H]1O[C@H](CO)[C@@H](O)[C@H](O)[C@H]1O)CN1CCc3cc4c(cc3[C@H]1C2)OCO4 | 8.8
4 | COc1ccc2c(c1O[C@@H]1O[C@H](CO)[C@@H](O)[C@H](O)[C@H]1O)CN1CCc3cc4c(cc3[C@@H]1C2)OCO4 | 39
5 | COc1cc(/C=C/C(=O)Oc2c(OC)ccc3c2CN2CCc4cc5c(cc4C2C3)OCO5)ccc1OC(C)=O (centres undefined) | 202
6 | COc1ccc2c(c1OC(=O)/C=C/c1ccccc1)CN1CCc3cc4c(cc3C1C2)OCO4 (centres undefined) | 3.8
7 | COc1ccc2c(c1OC(=O)c1ccccc1OC(C)=O)CN1CCc3cc4c(cc3C1C2)OCO4 (centres undefined) | 555
8 | COc1ccc2c(c1OC(=O)c1ccccc1)CN1CCc3cc4c(cc3C1C2)OCO4 (centres undefined) | 377
9 | CCCCCC(=O)Oc1c(OC)ccc2c1CN1CCc3cc4c(cc3C1C2)OCO4 (centres undefined) | 1500
10 | COc1ccc2c(c1O)CN1CCc3cc4c(cc3[C@@H]1C2)OCO4 | 36
11 | COc1ccc2c(c1OC)CN1CCc3cc4c(cc3C1C2)OCO4 (centres undefined) [9,10-dimethoxy-5,8,13,13a-tetrahydro-6H-[1,3]dioxolo[4,5-g]isoquino[3,2-a]isoquinoline] | 8.4
12 | COc1ccc2c(c1O)CN1CCc3cc4c(cc3[C@H]1C2)OCO4 [R-(+)-Tetrahydroberberrubine] | 6.8

More lines, now with the values ahead:

Row | IC50 [nM] | SMILES
13 | 119 | CCC(=O)Oc1c(OC)ccc2c1CN1CCc3cc4c(cc3C1C2)OCO4 (centres undefined)
14 | 63 | COc1ccc2c(c1OC(C)=O)CN1CCc3cc4c(cc3C1C2)OCO4 (centres undefined)
15 | 969 | COc1ccc2c(c1OC)CN1CCc3cc(O)c(O)cc3C1C2 (centres undefined)
16 | 187 | COc1cc2c(cc1OC)C1Cc3ccc(OC)c(O)c3CN1CC2 (centres undefined)
17 | 15 | COc1cc2c(cc1OC)C1Cc3ccc(OC)c(OC)c3CN1CC2 (centres undefined) [2,3,9,10-Tetramethoxy-5,8,13,13a-tetrahydro-6H-isoquino[3,2-a]isoquinoline]
18 | 152 | COc1cc2c(cc1OC)[C@@H]1Cc3ccc(O)c(OC)c3CN1CC2 [(-)-Corydalmine]
19 | 23 | COc1cc2c(cc1OC)[C@@H]1Cc3ccc(OC)c(OC)c3CN1CC2 [(-)-Tetrahydropalmatine]
